# Source: ChEMBL document CHEMBL4373735, “N-alkyl-hydroxybenzoyl anilide hydroxamates as dual inhibitors of HDAC and HSP90, downregulating IFN-γ induced PD-L1 expression” (Eur J Med Chem, 2020)
# Tests used:
# [1] = system: A549; assay: Antiproliferative activity against human A549 cells assessed as cell growth inhibition after 48 hrs by sulforhodamine B assay; type: functional
# Summary of the method: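 Cells seeded at 5000/well overnight; baseline plate fixed with 10% TCA at time of compound addition (T0). Treated with DMSO or graded doses for 48 h, fixed with 10% TCA, stained with 0.4% (w/v) SRB in 1% acetic acid, washed with 1% acetic acid, dye solubilised in 10 mM Trizma base, absorbance at 515 nm. GI50 from T0-corrected growth; at least three independent experiments, SD reported.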
# [2] = biological target: Heat shock protein HSP 90-alpha (Homo sapiens, UniProt P07900); assay: Inhibition of FITC-geldanamycin binding to recombinant human full-length C-terminal His-tagged HSP90alpha expressed in Escherichia coli after 3 hrs by fluorescence polarization assay
# [3] = biological target: Histone deacetylase; type: cell-based, Homo sapiens; settings: hela
# [4] = system: NCI-H1975; assay: cells; type: functional; settings: Homo sapiens, NCI-H1975, 48 h
# [5] = system: HCT-116; assay: cells; type: functional; settings: Homo sapiens, HCT-116, 48 h
# [6] = cells; type: ADME, cell-based; settings: Homo sapiens, SC9
# [7] = biological target: Histone deacetylase 1 (Homo sapiens, UniProt Q13547); assay: Inhibition of HDAC1 (unknown origin)
# Histone deacetylase 1, sequence (Q13547 whole entry): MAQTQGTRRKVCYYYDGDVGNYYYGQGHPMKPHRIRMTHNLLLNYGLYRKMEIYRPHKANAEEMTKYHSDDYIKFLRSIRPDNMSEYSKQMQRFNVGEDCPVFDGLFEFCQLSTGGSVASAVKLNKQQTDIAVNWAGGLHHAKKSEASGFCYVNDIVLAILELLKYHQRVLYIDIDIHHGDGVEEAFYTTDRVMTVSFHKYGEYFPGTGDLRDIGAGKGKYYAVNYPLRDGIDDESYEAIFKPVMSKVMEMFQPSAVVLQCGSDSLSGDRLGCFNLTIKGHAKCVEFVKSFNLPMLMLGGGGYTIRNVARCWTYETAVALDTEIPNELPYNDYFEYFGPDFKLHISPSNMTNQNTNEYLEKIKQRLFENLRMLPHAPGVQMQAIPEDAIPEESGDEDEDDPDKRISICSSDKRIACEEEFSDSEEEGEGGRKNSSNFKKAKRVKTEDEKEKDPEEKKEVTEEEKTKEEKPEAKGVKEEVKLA
# [8] = species: Homo sapiens; assay: Selectivity ratio of IC50 for HDAC1 (unknown origin) to IC50 for HDAC6 (unknown origin)
Ratio IC50 [8],Compound,GI50 [1],IC50 [2],IC50 [3],"GI50 ([1]; Homo sapiens, A549, 48 h)",GI50 [4],GI50 [5],IC50 [6],IC50 [7]
–,O=C(CCCCCCC(=O)Nc1ccccc1)NO [VORINOSTAT],1020 nM,> 500 nM,–,–,–,–,–,–
–,CC(C)c1cc(C(=O)N(C)c2cccc(NC(=O)CCCCCCC(=O)NO)c2)c(O)cc1O,–,302 nM,211 nM,2300 nM,1660 nM,1170 nM,–,–
–,O=C(CCCCC[C@@H](NC(=O)c1ccccc1)C(=O)Nc1ccccc1)NO,–,–,–,–,–,–,73 nM,12.1 nM
–,CCN(C(=O)c1cc(C(C)C)c(O)cc1O)c1cccc(NC(=O)CCCCCCC(=O)NO)c1,–,146 nM,126 nM,1590 nM,940 nM,1120 nM,–,–
–,C=CCNC1=C2C[C@@H](C)C[C@H](OC)[C@H](O)[C@@H](C)/C=C(\C)[C@H](OC(N)=O)[C@@H](OC)/C=C\C=C(/C)C(=O)NC(=CC1=O)C2=O (stereo in doubt) [TANESPIMYCIN],–,–,> 1000 nM,7.5 nM,160 nM,340 nM,–,–
–,CC(C)c1cc(C(=O)Nc2ccc(NC(=O)CCCCCCC(=O)NO)cc2)c(O)cc1O,–,> 1000 nM,415 nM,> 10000 nM,> 10000 nM,5430 nM,–,–
–,CC(C)c1cc(C(=O)Nc2ccccc2NC(=O)CCCCCCC(=O)NO)c(O)cc1O,–,> 1000 nM,> 1000 nM,> 10000 nM,> 10000 nM,4920 nM,–,–
51,O=C(CCCCCCC(=O)Nc1ccc(-c2cn(Cc3ccc(F)cc3)nn2)cc1)NO,–,–,–,–,–,–,–,–
–,CC(C)c1cc(C(=O)N(C)c2ccc(NC(=O)CCCCCCCCC(=O)NO)cc2)c(O)cc1O,–,–,672 nM,1080 nM,210 nM,590 nM,–,–
–,CC(C)c1cc(C(=O)N(C)c2ccc(NC(=O)CCCCCC(=O)NO)cc2)c(O)cc1O,–,169 nM,391 nM,2830 nM,690 nM,3780 nM,–,–
–,O=C(CCCCC[C@@H](NC(=O)c1ccccc1)C(=O)Nc1ccc2ncccc2c1)NO,–,–,–,–,–,–,90 nM,3.5 nM
–,CCN(C(=O)c1cc(C(C)C)c(O)cc1O)c1ccc(NC(=O)CCCCCCC(=O)NO)cc1,–,186 nM,462 nM,5630 nM,1380 nM,3560 nM,–,–
–,CC(C)c1cc(C(=O)N(c2ccc(NC(=O)CCCCCCC(=O)NO)cc2)C(C)C)c(O)cc1O,–,> 1000 nM,> 1000 nM,> 10000 nM,> 10000 nM,> 10000 nM,–,–
–,CC(C)c1cc(C(=O)Nc2cccc(NC(=O)CCCCCCC(=O)NO)c2)c(O)cc1O,–,> 1000 nM,106 nM,> 10000 nM,> 10000 nM,6230 nM,–,–
